Rows were chosen to be rich in hits. Some 1.5% of all compounds tested hit in one or more screens of this group.
UBC13 polyUb – inhibitors of human UBC13 polyubiquitin chain formation | actives 0.47% (n = 330,000) | inhibition, % at 20 µM | TR-FRET | AID 485273; in the data active means inhibition above about 45%, passing the limit was not always enough
Target sequence (P61088 whole entry, looked up): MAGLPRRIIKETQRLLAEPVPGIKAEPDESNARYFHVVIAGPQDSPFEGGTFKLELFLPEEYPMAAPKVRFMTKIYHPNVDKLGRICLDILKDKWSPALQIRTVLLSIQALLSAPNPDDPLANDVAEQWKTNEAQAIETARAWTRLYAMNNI
PREPL inhibitor – human PREPL enzyme inhibition | actives 0.68% (n = 320,000) | recombinant PREPL, fluorescence polarization activity-based probe | inhibition, % at 5.96 µM | Q4J6C6; in the data active means inhibition above about 43%;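 further: 0% = enzyme with DMSO and 100% = wells lacking enzyme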
UCH37 inh – human UCH37 deubiquitinating enzyme inhibition | AID 588478 | Q9Y5K5 | inhibition, % (test concentration not listed) | actives 0.33% (n = 330,000) | purified proteasome/UCH37, Ub-AMC cleavage fluorescence;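 active means mean inhibition over replicate wells above about 20%, limit read from the data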;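 further: 0% = compound-free wells with enzyme and 100% = wells lacking proteasome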
Target sequence (Q9Y5K5 whole entry, looked up): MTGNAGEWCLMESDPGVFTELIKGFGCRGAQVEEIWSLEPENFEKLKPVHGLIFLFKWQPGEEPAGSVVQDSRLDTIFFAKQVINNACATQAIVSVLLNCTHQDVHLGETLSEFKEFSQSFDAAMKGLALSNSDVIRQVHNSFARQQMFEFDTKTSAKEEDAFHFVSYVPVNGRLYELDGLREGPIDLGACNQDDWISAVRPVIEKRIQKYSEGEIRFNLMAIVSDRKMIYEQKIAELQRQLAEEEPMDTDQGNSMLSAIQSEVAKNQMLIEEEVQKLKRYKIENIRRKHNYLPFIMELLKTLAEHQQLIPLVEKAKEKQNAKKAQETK
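System: Proteasome-associated human UCH37 deubiquitinase; Input: 0.15 nM proteasome in added enzyme buffer; Also added: Ub-AMC substrate from 1 µM stock; Incubation: 30 min compound-proteasome preincubation then 25 min substrate reaction, room temperature; Detection: fluorescence, ex 355 nm, em 460 nm; Read-out: % inhibition of Ub-AMC cleavage fluorescence; Benchmarks: no-proteasome and no-compound wells.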
Apaf-1 inh – inhibitors of human Apaf-1 apoptosome. reconstituted apoptosome caspase-3 activity, DEVD-Rh110 fluorescence. inhibition, % at 20 µM. actives 0.71% (n = 330,000). O14727; active means inhibition of at least 40% at 20 µM;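 further: plate controls were DMSO wells for no effect and DEVD-CHO caspase inhibitor wells for full effect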
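Material: reconstituted apoptosome with Apaf-1, cytochrome c, caspase-9, procaspase-3, dATP. Technique: Rh110 fluorescence intensity. Buffer or medium: pH 7.5 Hepes buffer with CHAPS, BSA, DTT. Times: 30 min plus 50 min, RT.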
Numbers without * were called inactive; i = inactive; ? = inconclusive; . = not tested or not shown.

SMILES	UBC13 polyUb	PREPL inhibitor	UCH37 inh	Apaf-1 inh
CC(=O)N1c2ccc(Cl)cc2C2C=CCC2C1c1cccc2ccccc12 (stereo not drawn)	.	-12	48*	.
COC/C=C/C1=CC2=CC(=O)C(C)(OC(=O)c3cnc4ccccc4n3)C(=O)C2=CN1CC1CC1 (stereo not drawn)	-62	16	41*	27
COc1cc(C=NNC(=O)Cc2nnc(NC(=O)c3ccccc3)s2)ccc1O	.	.	3	.
Cc1ccc(S(=O)(=O)NN=C(c2ccccc2)c2cccnc2)cc1	.	.	5	.
C=CCn1c(NC(=O)c2ccc(Br)o2)c(S(=O)(=O)c2ccccc2)c2nc3ccccc3nc21	-32	2	-190	63*
CC(=O)c1ccc(NC(=S)Nc2cccc3ccccc23)cc1	-12	19	3	45*
Nc1nc2c(s1)CCc1c-2cnn1-c1ccccc1	-5	33	.	93*
O=c1cc(NN=Cc2ccccc2)[nH]c(=O)[nH]1	.	.	13	.
CCCCCCN1C=CC(=C/C=C(\C#N)C(=O)OCC)C=C1	-350	26	21*	-4
CCOc1cc(C=NNS(=O)(=O)c2ccc(OC)cc2)ccc1OCCN1CCOCC1	.	.	4	.
O=C(O)c1cc(O)c2c(c1)[C@@H]([C@H]1c3cc(C(=O)O)cc(O)c3C(=O)c3c(O[C@@H]4O[C@H](CO)[C@@H](O)[C@H](O)[C@H]4O)cccc31)c1cccc(OC3O[C@H](CO)[C@@H](O)[C@H](O)[C@H]3O)c1C2=O (stereo partly drawn)	?	106*	31*	95*
Cc1[nH][nH]c(=O)c1C(c1ccc(-c2ccc(C(=O)O)cc2)o1)c1c(C)[nH][nH]c1=O	.	.	23*	.
Cn1c(NC(=O)C[n+]2cc(-c3ccccc3)n3c2CCC3)cc(=O)n(C)c1=O	8	11	-1	-3
COc1ccc(S(=O)(=O)N2CCC(C(=O)NCCC3=CCCCC3)CC2)cc1C	2	13	22*	4
CCOC(=O)C1CCCN(C(=O)c2cc(S(=O)(=O)N3CCCCCC3)ccc2OC)C1 (stereo not drawn)	36	1	-2	49*
CCOC(=O)[C@H]1[C@H]2COc3ccc(Br)cc3[C@@H]2N2C(=O)N(c3ccc(F)cc3)C(=O)[C@@]12C	-2	-98	-2	17
Cc1c(C(=O)N2CCc3ccccc3C2)sc2nc(-c3ccccc3)cn12	8	-24	4	8
Cc1cccc(NS(=O)(=O)c2cc(C(=O)NCCC3=CCCCC3)ccc2Cl)c1	1	0	21*	4
CC(C)(C)N1C(=O)[C@H]2[C@@H](c3ccc(Br)cc3)N3C(=O)N(c4ccccc4)C(=O)[C@@]3(Cc3ccccc3)[C@H]2C1=O	-5	-6	27*	2
CC[n+]1c(/C=C/c2ccc(N(C)C)cc2)ccc2ccccc21	.	-2	23*	.
Cc1ccc(Nc2cc(C)nc3ccccc23)c(C)c1	0	38	6	-4
Cc1ccc(NC(=S)Nc2cccc3ccccc23)cc1F	-48	11	3	89*
O=C(NN=Cc1ccc(Cl)cc1)Nc1ccccc1	.	.	3	.
COc1cc(C=NNC2=NS(=O)(=O)c3ccccc32)cc(OC)c1OC	.	.	17	.
CCC1(CC)Cc2ccccc2C(=O)N1	3	-4	2	-2
SMILES	UBC13 polyUb	PREPL inhibitor	UCH37 inh	Apaf-1 inh
CC[n+]1ccccc1/C=C/c1ccc(N(C)C)cc1	.	.	21*	.
CCc1ccc(N2C(=O)Cc3c2nc(N)c(C#N)c3N)cc1	-6	44*	-3	-4
CC(=NNc1ccc(C(=O)O)cc1)c1ccc(O)c(O)c1O	.	.	21*	.
C#CCOCCOCCOCCNc1nc(N2CCN(C(=O)[C@H]([C@@H](C)CC)n3cc(CCCCN)nn3)CC2)nc(N2CCN(C(=O)[C@H](C)n3cc(CCC(=O)O)nn3)CC2)n1	0	-6	1	-1
COc1cc(C=NNC(=O)c2cc(C3CC3)[nH]n2)cc(OC)c1OC	.	.	5	.
Cc1ccc(C=NNC(=O)c2ccoc2C)o1	.	.	6	.
Cc1ccc(-c2nn(-c3ccccc3)cc2/C=C2\SC(=S)N(CC(=O)O)C2=O)cc1	-24	20	21*	0
Cc1ccccc1OC(C)C(=O)NC1CCCC1 (stereo not drawn)	2	-6	28*	7
CCCN1CCCc2cc(CN)ccc21	-24	63*	-17	84*
NC(=O)c1cc(N)ccc1N1CCCCC1	-2	5	4	-2
Cc1cc(-c2n[nH]c(=S)n2N=Cc2c[nH]c3ccccc23)n[nH]1	.	.	4	.
Cc1cccc(CNc2ncnc3ccc(-c4ccc5c(c4)OCCO5)cc23)c1	9	20	-1	42*
COc1cc2c(C#N)c(N3CCOCC3)nc(N)c2c(N)n1	9	13	-113	5
O=C1C(Nc2ccccc2)=C/C(=N/S(=O)(=O)c2cccs2)c2ccccc21	.	30	.	.
CN(C)CCSc1nc(N)c2c3c(sc2n1)CN(C)CC3	75*	15	-16	-9
O=[N+]([O-])c1cc(C=NO)ccc1Oc1ccccc1Cl	.	.	3	.
CCCCn1c(=O)[nH]c(=O)c2c1nc(-c1ccc(OCC)cc1)n2CC	4	3	-106	9
O=C(O)c1ccccc1Nc1cc(Cl)c2nonc2c1[N+](=O)[O-]	-36	2	16	-2
COc1ccc(-c2ccc(CNCc3ccccn3)o2)cc1Cl	.	51*	.	.
CN(C)C1=NC[C@H](Cc2ccccc2)N1CCCC1CCCC1	23	-1	0	18
COc1cc(/C=C2\C(=N)N3N=C(S(=O)(=O)CC(C)C)SC3=NC2=O)ccc1OC(=O)c1ccco1	-4	49*	.	12
CCCCCCc1cc2cc(-c3nnc(-c4cc(OC)c(OC)c(OC)c4)o3)c(=O)oc2cc1O	-54	10	-55	63*
O=C(NN=Cc1c[nH]c2ccc(Br)cc12)c1ccn(Cc2ccc(Cl)cc2)n1	.	.	0	.
C=CCOC(=O)C1=C[C@@H](c2ccc(C(F)(F)F)cc2)C[C@@H](OCCCCO)O1	2	5	21*	19
O=C1c2ccccc2C(=O)C12OC2c1cccc2ccccc12 (stereo not drawn)	-47	4	24*	94*
SMILES	UBC13 polyUb	PREPL inhibitor	UCH37 inh	Apaf-1 inh
O=C(COc1cccc(Br)c1)NN=C1CCCc2ccccc21	.	.	2	.
O=C(COC(=O)c1ccccc1O)NC(=O)NCc1ccccc1	?	.	-7	-8
COc1cc2c(C#N)c(N3CCCCC3)nc(N)c2c(N)n1	-19	36	-36	97*
C[n+]1cc(C(=O)N2CCCCC2)ccc1/C=C/c1c[nH]c2ccccc12	i	1	24*	12
CSCCC(NC(=O)c1ccccc1)C(=O)NN=C(C)c1ccccc1 (stereo not drawn)	.	.	2	.
C#CCOCCOCCOCCNc1nc(N2CCN(C(=O)[C@H](CCCN=C(N)N)n3cc(C(N)[C@H](C)CC)nn3)CC2)nc(N2CCN(C(=O)[C@H](CC(N)=O)n3cc(C(N)[C@@H](C)CC)nn3)CC2)n1 (stereo partly drawn)	18	31	8	0
CC(=O)C1=C(O)C(=O)N(CCN(C)C)C1c1ccc(Cl)cc1 (stereo not drawn)	.	.	24*	.
CC1(C)Cc2ccccc2C(=O)N1	3	-4	26*	-5
CN(Cc1ccco1)C(=O)c1ccc(OC2CCN(Cc3ccccn3)CC2)cc1	-3	3	1	9
CCc1ccc2c(c1)C(=O)c1ccccc1C2=O	36	16	0	11
CC(=O)Nc1ccc(OCC(O)Cn2c3ccccc3c3ccccc32)c(C)c1 (stereo not drawn)	18	45*	4	-5
COC(=O)C/C=C/[C@@H](C)[C@@H](C=NOC[C@H]1O[C@H](c2ccccc2)C=C[C@@H]1Oc1ccc(OC)cc1)NS(=O)(=O)c1ccc(C)cc1	.	.	2	.
